According to ChEMBL document CHEMBL4152234, “Aminobenzothiazole derivatives stabilize the thermolabile p53 cancer mutant Y220C and show anticancer activity in p53-Y220C cell lines” (Eur J Med Chem, 2018):
Activity calls are given as the source filed them. The rule behind the calls is not given here.

How the values were obtained:
[1] = test system: Cellular tumor antigen p53 (Homo sapiens), P04637 [Y220C]; assay: Activation of p53 Y220C mutant in human NUGC3 cells assessed as change in CHEK2 mRNA level at 60 uM after 18 hrs by RT-PCR method relative to control; type: cell-based
How it was run: (§1)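 p53 signalling qPCR array covering 84 genes. Cells were exposed for 18 h, with 0.5% DMSO in both compound and control samples. Total RNA was extracted and purified. Fold-changes were calculated by ΔΔCt using β2-microglobulin (B2M) as the housekeeping gene. Two independent biological replicates were run per cell line.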

[2] = test system: Cellular tumor antigen p53 (Homo sapiens), P04637 [Y220C]; assay: Activation of p53 Y220C mutant in human NUGC3 cells assessed as change in CASP9 mRNA level at 60 uM after 18 hrs by RT-PCR method relative to control; type: cell-based; how it was run: as §1
[3] = test system: Cellular tumor antigen p53 (Homo sapiens), P04637 [Y220C]; assay: Activation of p53 Y220C mutant in human NUGC3 cells assessed as change in PRKCA mRNA level at 60 uM after 18 hrs by RT-PCR method relative to control; type: cell-based
How it was run: (§2)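 p53 signalling qPCR array covering 84 p53 pathway genes. Cells were exposed for 18 h, and compound and control wells both held 0.5% DMSO. Total RNA was extracted and purified. Fold-changes were calculated by the ΔΔCt method against the untreated sample, with β2-microglobulin (B2M) as the housekeeping gene. Each cell line was run in two independent biological replicates.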

[4] = test system: Cellular tumor antigen p53 (Homo sapiens), P04637 [Y220C]; assay: Activation of p53 Y220C mutant in human NUGC3 cells assessed as change in MYC mRNA level at 60 uM after 18 hrs by RT-PCR method relative to control; type: cell-based; how it was run: as §2
[5] = test system: Cellular tumor antigen p53 (Homo sapiens), P04637 [Y220C]; assay: Activation of p53 Y220C mutant in human NUGC3 cells assessed as change in MDM2 mRNA level at 60 uM after 18 hrs by RT-PCR method relative to control; type: cell-based; how it was run: as §2
[6] = test system: Cellular tumor antigen p53 (Homo sapiens), P04637 [Y220C]; assay: Activation of p53 Y220C mutant in human NUGC3 cells assessed as change in MDM4 mRNA level at 60 uM after 18 hrs by RT-PCR method relative to control; type: cell-based; how it was run: as §2
[7] = test system: Cellular tumor antigen p53 (Homo sapiens), P04637 [Y220C]; assay: Activation of p53 Y220C mutant in human NUGC3 cells assessed as change in RELA mRNA level at 60 uM after 18 hrs by RT-PCR method relative to control; type: cell-based; how it was run: as §2
[8] = test system: Cellular tumor antigen p53 (Homo sapiens), P04637 [Y220C]; assay: Activation of p53 Y220C mutant in human NUGC3 cells assessed as change in BID mRNA level at 60 uM after 18 hrs by RT-PCR method relative to control; type: cell-based; how it was run: as §1
[9] = test system: Cellular tumor antigen p53 (Homo sapiens), P04637 [Y220C]; assay: Activation of p53 Y220C mutant in human NUGC3 cells assessed as change in CASP2 mRNA level at 60 uM after 18 hrs by RT-PCR method relative to control; type: cell-based; how it was run: as §1
[10] = test system: Cellular tumor antigen p53 (Homo sapiens), P04637 [Y220C]; assay: Activation of p53 Y220C mutant in human NUGC3 cells assessed as change in CRADD mRNA level at 60 uM after 18 hrs by RT-PCR method relative to control; type: cell-based; how it was run: as §1
[11] = test system: Cellular tumor antigen p53 (Homo sapiens), P04637 [Y220C]; assay: Activation of p53 Y220C mutant in human NUGC3 cells assessed as change in IGF1R mRNA level at 60 uM after 18 hrs by RT-PCR method relative to control; type: cell-based; how it was run: as §1
[12] = test system: Cellular tumor antigen p53 (Homo sapiens), P04637 [Y220C]; assay: Activation of p53 Y220C mutant in human NUGC3 cells assessed as change in BAI1 mRNA level at 60 uM after 18 hrs by RT-PCR method relative to control; type: cell-based; how it was run: as §1
[13] = molecular target: T1, Cellular tumor antigen p53 (Homo sapiens, UniProt P04637); assay: Activation of p53 in human NUGC4 cells assessed as change in CCNG1 mRNA level at 60 uM after 18 hrs by RT-PCR method relative to control; type: cell-based; details: read-out: FC
How it was run: (§3)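 p53 signaling qPCR array of 84 p53-pathway genes. Cells were treated in 6-well plates for 18 h with 0.5% DMSO in compound and control samples. Total RNA was extracted and fold-changes were obtained by the ΔΔCt method against untreated control, with β2-microglobulin (B2M) as housekeeping gene. Two independent biological replicates per cell line.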

[14] = molecular target: T1, Cellular tumor antigen p53; assay: Activation of p53 in human NUGC4 cells assessed as change in PRKCA mRNA level at 60 uM after 18 hrs by RT-PCR method relative to control; type: cell-based; details: read-out: FC
[15] = molecular target: T1, Cellular tumor antigen p53; assay: Activation of p53 in human NUGC4 cells assessed as change in GML mRNA level at 60 uM after 18 hrs by RT-PCR method relative to control; type: cell-based; details: read-out: FC; how it was run: as §3
[16] = molecular target: T1, Cellular tumor antigen p53; assay: Activation of p53 in human NUGC4 cells assessed as change in KAT2B mRNA level at 60 uM after 18 hrs by RT-PCR method relative to control; type: cell-based; details: read-out: FC; how it was run: as §3
[17] = molecular target: T1, Cellular tumor antigen p53; assay: Activation of p53 in human NUGC4 cells assessed as change in NFKB1 mRNA level at 60 uM after 18 hrs by RT-PCR method relative to control; type: cell-based; details: read-out: FC
How it was run: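 p53-signalling qPCR array (84 pathway genes): cells treated 18 h in 0.5% DMSO, with DMSO-matched controls. Total RNA was extracted and fold-change quantified by the ΔΔCt method with β2-microglobulin (B2M) as housekeeping gene, normalized to the untreated sample. Two independent biological replicates per cell line.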

[18] = molecular target: T1, Cellular tumor antigen p53; assay: Activation of p53 in human NUGC4 cells assessed as change in TADA3 mRNA level at 60 uM after 18 hrs by RT-PCR method relative to control; type: cell-based; details: read-out: FC
[19] = molecular target: T1, Cellular tumor antigen p53; assay: Activation of p53 in human NUGC4 cells assessed as change in TNFRSF10D mRNA level at 60 uM after 18 hrs by RT-PCR method relative to control; type: cell-based; details: read-out: FC
[20] = molecular target: T1, Cellular tumor antigen p53; assay: Activation of p53 in human NUGC4 cells assessed as change in ADGRB1 mRNA level at 60 uM after 18 hrs by RT-PCR method relative to control; type: cell-based; details: read-out: FC; how it was run: as §2
[21] = molecular target: T1, Cellular tumor antigen p53; assay: Activation of p53 in human NUGC4 cells assessed as change in IL6 mRNA level at 60 uM after 18 hrs by RT-PCR method relative to control; type: cell-based; details: read-out: FC; how it was run: as §3
[22] = molecular target: T1, Cellular tumor antigen p53; assay: Activation of p53 in human NUGC4 cells assessed as change in KRAS mRNA level at 60 uM after 18 hrs by RT-PCR method relative to control; type: cell-based; details: read-out: FC; how it was run: as §3
[23] = test system: Cellular tumor antigen p53 (Homo sapiens), P04637 [Y220C]; assay: Activation of p53 Y220C mutant in human HuH7 cells assessed as increase in BBC3 mRNA level at 30 uM after 18 hrs by RT-PCR method; type: cell-based
How it was run: (§4)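 Real-time PCR. Cells were treated for 18 h, with 0.5% DMSO in both compound and control samples. Relative mRNA levels were quantified by the ΔΔCt method as fold-change against the untreated sample. Each sample was measured in triplicate, and data are given as mean ± SEM with an unpaired t-test.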

[24] = test system: Cellular tumor antigen p53 (Homo sapiens), P04637 [Y220C]; assay: Activation of p53 Y220C mutant in human HuH7 cells assessed as increase in p21 mRNA level at 30 uM after 18 hrs by RT-PCR method; type: cell-based; how it was run: as §4
[25] = test system: Cellular tumor antigen p53 (Homo sapiens), P04637 [Y220C]; assay: Activation of p53 Y220C mutant in human HuH7 cells assessed as increase in Bax mRNA level at 30 uM after 18 hrs by RT-PCR method; type: cell-based; how it was run: as §4
Huh-7 = assay: Upregulation of NOXA mRNA level in p53 Y220C mutant knockout human HuH7 cells at 30 uM after 18 hrs by RT-PCR method; type: functional, cell-based

Compound: CCNC(=O)c1c(O)c(I)c(-n2cccc2)c2sc(N(CC)CC)nc12
- fold change (FC) [1]: 1.1
- fold change (FC) [2]: 1
- fold change (FC) [3]: 1.1
- fold change (FC) [4]: 2.4
- fold change (FC) [5]: 1
- fold change (FC) [6]: 1.3
- fold change (FC) [7]: 1.1
- fold change (FC) [8]: 1.2
- fold change (FC) [9]: 1.1
- fold change (FC) [10]: 1.1
- fold change (FC) [11]: 1.8
- fold change (FC) [12]: 1.5
- fold induction at 60 µM [13]: 1
- fold induction at 60 µM [14]: 1
- fold induction at 60 µM [15]: 1.9
- fold induction at 60 µM [16]: 1
- fold induction at 60 µM [17]: 0.8
- fold induction at 60 µM [18]: 1
- fold induction at 60 µM [19]: 1
- fold induction at 60 µM [20]: 2.9
- fold induction at 60 µM [21]: 7.9
- fold induction at 60 µM [22]: 0.9
- Activity [23]: Active
- Activity [24]: Active
- Activity [25]: Active
- Activity (Huh-7): inactive
